The assay addresses Potassium channel subfamily K member 9 (Homo sapiens) (UniProt Q9NPC2). Briefly: KCNK9 channel inhibitors, concentration-response, SAR follow-up, cell-based, round III (AID 588724). As to conditions: HEK293-KCNK9, FluxOR thallium flux fluorescence; for normalised flux ratio, lower = inhibition: at 30 µM (top of the series). A digest of the protocol:
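Repeats: replicate concentration-response data per compound. Assay system: HEK293 cell line stably expressing human KCNK9 channel. Signal: FluxOR thallium-flux fluorescence, kinetic. Times: dye loading 90 min, compound 20 min, both room temperature, dark. Probe or stimulus: thallium/potassium stimulus, 5x stock of 25 mM K2SO4 plus 7 mM Tl2SO4.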

The structures appear in SMILES notation. Where “and” joins values, the source holds several entries; their conditions need not be identical. Equal entries are not always repeated. Calls of active or inactive are those of the source.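 The calls were made as follows: active = blocks the KCNK9 potassium channel at some tested dose and a concentration-response curve can be fitted; inactive = no blocking at any dose, or no curve could be fitted.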

Chain of Potassium channel subfamily K member 9 (Homo sapiens) (Q9NPC2 whole entry, looked up): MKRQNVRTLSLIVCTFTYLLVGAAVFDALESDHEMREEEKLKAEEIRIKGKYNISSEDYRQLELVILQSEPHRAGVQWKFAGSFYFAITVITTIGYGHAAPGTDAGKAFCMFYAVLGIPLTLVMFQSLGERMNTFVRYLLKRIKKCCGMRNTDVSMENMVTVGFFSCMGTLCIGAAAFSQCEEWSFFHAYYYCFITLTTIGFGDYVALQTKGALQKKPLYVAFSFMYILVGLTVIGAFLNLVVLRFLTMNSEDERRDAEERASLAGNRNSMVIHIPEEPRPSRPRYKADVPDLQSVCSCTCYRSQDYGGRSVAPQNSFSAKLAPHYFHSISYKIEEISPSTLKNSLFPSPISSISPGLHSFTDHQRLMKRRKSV

The term IC50 denotes the concentration that gives 50% inhibition. For the compound `CC(C1CCCCC1)n1c(-c2ccco2)n[nH]c1=S` (stereo not drawn), the IC50 is 3580 nM.

Take `COc1cccc(Cc2n[nH]c(=S)n2C(C)C2CC3CCC2C3)c1` (stereo not drawn): the IC50 is 2570 nM. Same read-out and setting: then `CC(C1CC2CCC1C2)n1c(-c2cccn2C)n[nH]c1=S` (stereo not drawn), with 1390 nM.

As to `COc1ccc(C(=O)CSc2nnc(-c3ccco3)n2C(C)C2CC3CCC2C3)cc1OC` (stereo not drawn), the IC50 was 1840 nM.

On to `CC(C)c1ccccc1C(=O)Nc1cccc(NC(=O)c2ccccc2OC(F)(F)F)c1`, for which the IC50 was 732 nM.

For `COc1ccc(C(=O)CSc2nnc(-c3ccco3)n2C(C)C2CC3CCC2C3)cc1` (stereo not drawn), the IC50 was 9140 nM. For `CC(C1CC2CCC1C2)n1c(SCC(=O)c2ccccc2)nnc1-c1ccco1` (stereo not drawn), the IC50 is 5210 nM. On to `S=c1[nH]nc(-c2ccco2)n1CC1CC2CCC1C2` (stereo not drawn), for which the “normalised flux ratio, lower = inhibition” value was “inactive”. Regarding `CC(C1CC2CCC1C2)n1c(-c2ccc(N(C)C)cc2)n[nH]c1=S` (stereo not drawn), the “normalised flux ratio, lower = inhibition” value was “inactive”. Consider `CC(C1CC2CCC1C2)n1c(SCC(=O)c2ccc3c(c2)OCO3)nnc1-c1ccco1` (stereo not drawn), for which the IC50 was 1600 nM. For `CC(C1CC2CCC1C2)n1c(-c2ccccc2F)n[nH]c1=S` (stereo not drawn), the IC50 was 109 nM.

Turning to `CC(C1CC2CCC1C2)n1c(-c2cccc(F)c2)n[nH]c1=S` (stereo not drawn), the IC50 was 134 nM. In the case of `CC(C1CC2CCC1C2)n1c(-c2ccco2)n[nH]c1=O` (stereo not drawn), the “normalised flux ratio, lower = inhibition” value was “inactive”. `COc1ccccc1C(=O)Nc1cc(NC(=O)c2ccccc2C(C)C)ccc1F`: the “normalised flux ratio, lower = inhibition” value was “inactive”. Consider `COc1cccc(C(=O)CSc2nnc(-c3ccco3)n2C(C)C2CC3CCC2C3)c1` (stereo not drawn), for which the IC50 was 4650 nM. As for `CC(C1CC2CCC1C2)n1c(-c2ccccn2)n[nH]c1=S` (stereo not drawn), the IC50 is 2370 nM.

As for `COc1ccccc1C(=O)Nc1cccc(NC(=O)c2cccc3ccccc23)c1`, the IC50 is 236 nM. Consider `CC(C1CC2CCC1C2)N(C)C(=O)c1ccco1` (stereo not drawn), for which the half-maximal inhibitory concentration (IC50) was 361 nM.

Take `CC(C1CC2CCC1C2)n1c(-c2cccc(N(C)C)c2)n[nH]c1=S` (stereo not drawn): the IC50 is 2270 nM. As for `CC(C1CC2CCC1C2)n1c(-c2ccco2)nnc1C(F)(F)F` (stereo not drawn), the IC50 is 16400 nM. On the same count and under the same terms, then `COc1ccc(CCSc2nnc(-c3ccco3)n2C(C)C2CC3CCC2C3)cc1OC` (stereo not drawn), with 2240 nM. On to `CC(c1cccc2ccccc12)n1c(-c2ccco2)n[nH]c1=S` (stereo not drawn), for which the “normalised flux ratio, lower = inhibition” value is “inactive”. In the case of `CC(NC(=O)c1ccco1)C1CC2CCC1C2` (stereo not drawn), the IC50 is 13400 nM. On the same count and under the same terms, then `CC(C)Oc1ccccc1C(=O)Nc1cccc(NC(=O)c2ccccc2OC(F)(F)F)c1`, with 65.1 nM.

Take `CC(C1CC2CCC1C2)n1c(-c2ccncc2)n[nH]c1=S` (stereo not drawn): the “normalised flux ratio, lower = inhibition” value is “inactive”. As to `COc1cccc(-c2nnc(S(C)(=O)=O)n2C(C)C2CC3CCC2C3)c1` (stereo not drawn), the IC50 was 18000 nM. For the compound `COc1cccc(-c2n[nH]c(=S)n2C(C)C2CC3CCC2C3)c1OC` (stereo not drawn), the IC50 is 2360 nM. In the case of `CC(C1CC2CCC1C2)n1c(SCC#N)nnc1-c1cccs1` (stereo not drawn), the IC50 was 17700 nM. `COc1cc(OC)cc(-c2n[nH]c(=S)n2C(C)C2CC3CCC2C3)c1` (stereo not drawn): the IC50 was 1030 nM. As for `CC(CCC1CCCC1)n1c(-c2ccco2)n[nH]c1=S` (stereo not drawn), the IC50 was 907 nM.

In the case of `C[C@@H](C1CCCCC1)n1c(-c2ccco2)n[nH]c1=S`, the IC50 was 9410 nM. On the same count and under the same terms, then `CC(C1CC2CCC1C2)n1c(SCC(=O)c2ccc(Cl)c(Cl)c2)nnc1-c1ccco1` (stereo not drawn), with 7770 nM. Still for that read-out and setting: then `C[C@H](C1CCCCC1)n1c(-c2ccco2)n[nH]c1=S`, with 187 nM; and `CSc1nnc(-c2ccco2)n1C(C)C1CC2CCC1C2` (stereo not drawn), with 21400 nM. Regarding `CC(C1CC2CCC1C2)n1c(-c2cccnc2)n[nH]c1=S` (stereo not drawn), the “normalised flux ratio, lower = inhibition” value was “inactive”. Regarding `CC(CC1CC2CCC1C2)n1c(-c2ccco2)n[nH]c1=S` (stereo not drawn), the IC50 was 292 nM. As for `CC(C1CC2CCC1C2)n1c(SC(F)F)nnc1-c1ccco1` (stereo not drawn), the IC50 was 8460 nM.

As for `CC(C1CC2CCC1C2)n1cnnc1-c1ccco1` (stereo not drawn), the IC50 is 1700 nM. The same measure, in the same setting: then `CC(C1CC2CCC1C2)n1c(-c2cccs2)n[nH]c1=S` (stereo not drawn), with 110 nM. For the compound `S=c1[nH]nc(-c2ccco2)n1C1CC2CCC1C2` (stereo not drawn), the “normalised flux ratio, lower = inhibition” value was “inactive”. With `CC(C1C2CCC1CC2)n1c(-c2ccco2)n[nH]c1=S` (stereo not drawn), the IC50 is 1170 nM. Take `CC(C1CC2CCC1C2)n1c(SCc2ccccc2)nnc1-c1ccco1` (stereo not drawn): the IC50 is 1390 nM. On to `CC(C1CC2CCC1C2)n1c(-c2ccco2)n[nH]c1=S` (stereo not drawn), for which the IC50 is 150 nM and 290 nM.

Values taken from PubChem BioAssay AID588724 (Johns Hopkins Ion Channel Center, 2011).
